Tests used:
[1] = AUC (0 to 24 hrs) in Sprague-Dawley rat at 5 mg/kg, po; type: ADME, organism-based; parameters: time < 24 hr, dose 5 mg/kg, route oral; conditions: plasma
Summary of the method: (§1)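 Compound given as a suspension by oral gavage to Sprague–Dawley rats as a single dose (5 mg/kg in the single-dose comparison; doses from 0.1–100 mg/kg in the dose-dependence study).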

[2] = tested on: Liver microsomes; assay: Drug metabolism in rat liver microsomes in presence of S9 fractions; type: ADME, Microsome
Summary of the method: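 Compound incubated with the S-9 fraction of rat liver microsomes to measure in vitro clearance. Primary metabolites formed during the incubation were identified.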

[3] = Half life in Sprague-Dawley rat at 5 mg/kg; type: ADME, organism-based; parameters: dose 5 mg/kg; conditions: in vivo
[4] = Oral bioavailability in Sprague-Dawley rat at 5 mg/kg; type: ADME, organism-based; conditions: in vivo
[5] = Cmax in Sprague-Dawley rat at 5 mg/kg, po; type: ADME, organism-based; parameters: dose 5 mg/kg, route oral; conditions: in vivo; summary of the method: as §1
[6] = Cmax in Sprague-Dawley rat at 100 mg/kg, po; type: ADME, organism-based; parameters: dose 100 mg/kg, route oral; conditions: in vivo; summary of the method: as §1
[7] = Cmax in Sprague-Dawley rat at 30 mg/kg, po; type: ADME, organism-based; parameters: dose 30 mg/kg, route oral; conditions: in vivo; summary of the method: as §1
[8] = Cmax in Sprague-Dawley rat at 1 mg/kg, po; type: ADME, organism-based; parameters: dose 1 mg/kg, route oral; conditions: in vivo; summary of the method: as §1
[9] = Cmax in Sprague-Dawley rat at 2 mg/kg, po; type: ADME, organism-based; parameters: dose 2 mg/kg, route oral; conditions: in vivo; summary of the method: as §1
[10] = Cmax in Sprague-Dawley rat at 0.3 mg/kg, po; type: ADME, organism-based; parameters: dose 0.3 mg/kg, route oral; conditions: in vivo; summary of the method: as §1
[11] = Cmax in Sprague-Dawley rat at 0.1 mg/kg, po; type: ADME, organism-based; parameters: dose 0.1 mg/kg, route oral; conditions: in vivo; summary of the method: as §1
[12] = AUC (0 to 24 hrs) in Sprague-Dawley rat at 100 mg/kg, po; type: ADME, organism-based; parameters: time < 24 hr, dose 100 mg/kg, route oral; conditions: plasma; summary of the method: as §1
[13] = AUC (0 to 24 hrs) in Sprague-Dawley rat at 30 mg/kg, po; type: ADME, organism-based; parameters: time < 24 hr, dose 30 mg/kg, route oral; conditions: plasma; summary of the method: as §1
[14] = AUC (0 to 24 hrs) in Sprague-Dawley rat at 2 mg/kg, po; type: ADME, organism-based; parameters: time < 24 hr, dose 2 mg/kg, route oral; conditions: plasma; summary of the method: as §1
[15] = AUC (0 to 24 hrs) in Sprague-Dawley rat at 1 mg/kg, po; type: ADME, organism-based; parameters: time < 24 hr, dose 1 mg/kg, route oral; conditions: plasma; summary of the method: as §1
[16] = AUC (0 to 24 hrs) in Sprague-Dawley rat at 0.3 mg/kg, po; type: ADME, organism-based; parameters: time < 24 hr, dose 0.3 mg/kg, route oral; conditions: plasma; summary of the method: as §1
[17] = AUC (0 to 24 hrs) in Sprague-Dawley rat at 0.1 mg/kg, po; type: ADME, organism-based; parameters: time < 24 hr, dose 0.1 mg/kg, route oral; conditions: plasma; summary of the method: as §1

O=S(=O)(Nc1cc(Cl)c(Oc2cncc(Cl)c2)c(Cl)c1)c1ccc(Cl)cc1Cl
AUC(0-t) at 24 h [1]: 4.8 µM·h

CCNC(=O)c1cc(NS(=O)(=O)c2cc(C)c(Cl)cc2Cl)ccc1Oc1cncc(Cl)c1
Drug metabolism [2]: Active
half-life [3]: 40 min
bioavailability [4]: 8%
AUC(0-t) at 24 h [1]: 1.6 µM·h

O=S(=O)(Nc1ccc(Oc2cnc3ccccc3c2)c(Cl)c1)c1ccc(Cl)cc1Cl
Cmax [5]: 11000 nM
AUC(0-t) at 24 h [1]: 105 µM·h

O=S(=O)(Nc1ccc(Oc2cnc3ccccc3c2)c(F)c1)c1ccc(Cl)cc1Cl
Cmax [5]: 4800 nM
AUC(0-t) at 24 h [1]: 82 µM·h

O=S(=O)(Nc1cc(Cl)c(Oc2cnc3ccccc3c2)c(Cl)c1)c1ccc(C(F)(F)F)cc1Cl
Cmax [5]: 8500 nM
AUC(0-t) at 24 h [1]: 112 µM·h

CC(=O)c1cc(NS(=O)(=O)c2ccc(Cl)cc2Cl)ccc1Oc1cnc2ccccc2c1
Cmax [5]: 920 nM
AUC(0-t) at 24 h [1]: 3.4 µM·h

N#Cc1cc(NS(=O)(=O)c2ccc(Cl)cc2Cl)ccc1Oc1cncc(Cl)c1
AUC(0-t) at 24 h [1]: 31 µM·h

O=S(=O)(Nc1cc(Cl)c(Oc2cnc3ccccc3c2)c(Cl)c1)c1ccc(Cl)cc1Cl [INT131]
Cmax [6]: 6100 nM
Cmax [7]: 4300 nM
Cmax [8]: 390 nM
Cmax [9]: 660 nM
Cmax [10]: 130 nM
Cmax [11]: 80 nM
AUC(0-t) at 24 h [12]: 100 µM·h
AUC(0-t) at 24 h [13]: 71 µM·h
AUC(0-t) at 24 h [14]: 8.3 µM·h
AUC(0-t) at 24 h [15]: 5.1 µM·h
AUC(0-t) at 24 h [16]: 2.6 µM·h
AUC(0-t) at 24 h [17]: 1.1 µM·h
Cmax [5]: 1100 nM
AUC(0-t) at 24 h [1]: 30 µM·h

Source: ChEMBL document CHEMBL2331151 (Bioorg Med Chem, 2013)
